Values joined by “and” are separate entries in the source; they are usually repeats but may differ in a detail not shown here. Equal values may be shown once.
Columns and labels:
[1] = test system: Fibroblast; experiment: Multiplex assay against human fibroblast; assay type: toxicity, cell-based
In short: (§1)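 Four dyes were applied at seeding to live cells: Hoechst33342, BioTracker Green Microtubule Cytoskeleton Dye, MitoTracker Red and Annexin V Alexa Fluor 680. Imaging after compound addition used a CQ1 microscope at 37°C and 5% CO2. CellPathfinder machine-learning gating then sorted cells into Hoechst high-intensity objects or normal cells, normal cells into healthy, pyknosed or fragmented nuclei, and pyknosed cells into mitotic or apoptotic, with tubulin, mitochondrial-mass and membrane-permeability phenotypes given as per cents of healthy-nucleus cells.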

[2] = test system: U2OS; experiment: Multiplex assay against U2OS; assay type: toxicity, cell-based; details: human; in short: as §1
[3] = 12 h, 1 µM, compound concentration 1 uM
[4] = 12 h, 10 µM, compound concentration 10 uM
[5] = 24 h, 1 µM, compound concentration 1 uM
[6] = 24 h, 10 µM, compound concentration 10 uM
[7] = 48 h, 1 µM, compound concentration 1 uM
[8] = 48 h, 10 µM, compound concentration 10 uM

CN[C@@H](C)C(=O)N[C@H](C(=O)N1CCC[C@H]1C(=O)Nc1snnc1-c1ccccc1)C1CCCCC1 [GDC-0152]
Population Apoptotic (%) [1, 3]: 70% and 33% | Population Fragmented Nuclei (%) [1, 3]: 14% and 16% | Population Healthy Nuclei (%) [1, 3]: 68% and 56% | Population Hoechst High Intensity Objects (%) [1, 3]: 4% and 6% | Population Membrane Permeable-Phenotype (%) [1, 3]: 1% and 6% | Population Mitochondria Different-Phenotype (%) [1, 3]: 6% and 9% | Population Mitotic Cells (%) [1, 3]: 30% and 66% | Population Normal (%) [1, 3]: 95% and 93% | Population Pyknosed Nuclei (%) [1, 3]: 16% and 26% | Population Tubulin-Different-Phenotype (%) [1, 3]: 38% and 62% | Total Cell Count [1, 3]: 127 and 121 | Population Apoptotic (%) [1, 4]: 38% and 24% | Population Fragmented Nuclei (%) [1, 4]: 17% and 26% | Population Healthy Nuclei (%) [1, 4]: 59% and 34% | Population Hoechst High Intensity Objects (%) [1, 4]: 6% and 10% | Population Membrane Permeable-Phenotype (%) [1, 4]: 0% | Population Mitochondria Different-Phenotype (%) [1, 4]: 13% and 10% | Population Mitotic Cells (%) [1, 4]: 61% and 75% | Population Normal (%) [1, 4]: 93% and 90% | Population Pyknosed Nuclei (%) [1, 4]: 22% and 39% | Population Tubulin-Different-Phenotype (%) [1, 4]: 80% and 65% | Total Cell Count [1, 4]: 144 and 150 | Population Apoptotic (%) [1, 5]: 60% and 37% | Population Fragmented Nuclei (%) [1, 5]: 20% and 22% | Population Healthy Nuclei (%) [1, 5]: 63% and 55% | Population Hoechst High Intensity Objects (%) [1, 5]: 2% and 9% | Population Membrane Permeable-Phenotype (%) [1, 5]: 1% and 2% | Population Mitochondria Different-Phenotype (%) [1, 5]: 1% and 11% | Population Mitotic Cells (%) [1, 5]: 40% and 62% | Population Normal (%) [1, 5]: 97% and 90% | Population Pyknosed Nuclei (%) [1, 5]: 16% and 22% | Population Tubulin-Different-Phenotype (%) [1, 5]: 30% and 61% | Total Cell Count [1, 5]: 123 and 133 | Population Apoptotic (%) [1, 6]: 67% and 41% | Population Fragmented Nuclei (%) [1, 6]: 14% and 33% | Population Healthy Nuclei (%) [1, 6]: 58% and 34% | Population Hoechst High Intensity Objects (%) [1, 6]: 5% and 8% | Population Membrane Permeable-Phenotype (%) [1, 6]: 0% and 16% | Population Mitochondria Different-Phenotype (%) [1, 6]: 21% and 22% | Population Mitotic Cells (%) [1, 6]: 32% and 58% | Population Normal (%) [1, 6]: 94% and 91% | Population Pyknosed Nuclei (%) [1, 6]: 26% and 31% | Population Tubulin-Different-Phenotype (%) [1, 6]: 83% and 68% | Total Cell Count [1, 6]: 135 and 157 | Population Apoptotic (%) [1, 7]: 47% and 57% | Population Fragmented Nuclei (%) [1, 7]: 23% and 38% | Population Healthy Nuclei (%) [1, 7]: 60% and 44% | Population Hoechst High Intensity Objects (%) [1, 7]: 1% and 5% | Population Membrane Permeable-Phenotype (%) [1, 7]: 0% and 2% | Population Mitotic Cells (%) [1, 7]: 52% and 42% | Population Normal (%) [1, 7]: 98% and 94% | Population Pyknosed Nuclei (%) [1, 7]: 16% and 17% | Population Tubulin-Different-Phenotype (%) [1, 7]: 48% and 67% | Total Cell Count [1, 7]: 132 and 159 | Population Apoptotic (%) [1, 8]: 76% and 44% | Population Fragmented Nuclei (%) [1, 8]: 23% and 39% | Population Healthy Nuclei (%) [1, 8]: 45% and 42% | Population Hoechst High Intensity Objects (%) [1, 8]: 6% | Population Membrane Permeable-Phenotype (%) [1, 8]: 0% and 19% | Population Mitochondria Different-Phenotype (%) [1, 8]: 22% and 17% | Population Mitotic Cells (%) [1, 8]: 23% and 55% | Population Normal (%) [1, 8]: 93% | Population Pyknosed Nuclei (%) [1, 8]: 31% and 18% | Population Tubulin-Different-Phenotype (%) [1, 8]: 81% and 88% | Total Cell Count [1, 8]: 145 and 159 | Population Apoptotic (%) [2, 3]: 60% and 89% | Population Fragmented Nuclei (%) [2, 3]: 25% and 21% | Population Healthy Nuclei (%) [2, 3]: 61% and 60% | Population Hoechst High Intensity Objects (%) [2, 3]: 5% and 11% | Population Membrane Permeable-Phenotype (%) [2, 3]: 51% and 50% | Population Mitochondria Different-Phenotype (%) [2, 3]: 24% and 38% | Population Normal (%) [2, 3]: 94% and 88% | Population Pyknosed Nuclei (%) [2, 3]: 13% and 17% | Population Tubulin-Different-Phenotype (%) [2, 3]: 47% and 52% | Total Cell Count [2, 3]: 176 and 121 | Population Apoptotic (%) [2, 4]: 72% and 70% | Population Fragmented Nuclei (%) [2, 4]: 39% and 18% | Population Healthy Nuclei (%) [2, 4]: 44% and 65% | Population Hoechst High Intensity Objects (%) [2, 4]: 4% and 5% | Population Membrane Permeable-Phenotype (%) [2, 4]: 65% and 73% | Population Mitochondria Different-Phenotype (%) [2, 4]: 61% and 70% | Population Mitotic Cells (%) [2, 4]: 27% and 29% | Population Normal (%) [2, 4]: 95% and 94% | Population Pyknosed Nuclei (%) [2, 4]: 16% and 15% | Population Tubulin-Different-Phenotype (%) [2, 4]: 76% and 91% | Total Cell Count [2, 4]: 208 and 114 | Population Apoptotic (%) [2, 5]: 72% and 85% | Population Fragmented Nuclei (%) [2, 5]: 21% and 34% | Population Healthy Nuclei (%) [2, 5]: 55% and 44% | Population Hoechst High Intensity Objects (%) [2, 5]: 5% and 8% | Population Membrane Permeable-Phenotype (%) [2, 5]: 20% and 25% | Population Mitochondria Different-Phenotype (%) [2, 5]: 18% and 28% | Population Mitotic Cells (%) [2, 5]: 27% and 14% | Population Normal (%) [2, 5]: 94% and 91% | Population Pyknosed Nuclei (%) [2, 5]: 23% and 21% | Population Tubulin-Different-Phenotype (%) [2, 5]: 19% and 27% | Total Cell Count [2, 5]: 196 and 144
